According to ChEMBL document CHEMBL4480400, “Development of an N-Acyl Amino Acid That Selectively Inhibits the Glycine Transporter 2 To Produce Analgesia in a Rat Model of Chronic Pain” (J Med Chem, 2019):

What was measured:
[1] = biological target: T1, Sodium- and chloride-dependent glycine transporter 2 (Homo sapiens, UniProt Q9Y345); assay: Inhibition of recombinant human GlyT2a expressed in Xenopus laevis oocytes assessed as reduction in channel current by two-electrode voltage clamp electrophysiology; format: cell-based
T1 sequence (Q9Y345 whole entry): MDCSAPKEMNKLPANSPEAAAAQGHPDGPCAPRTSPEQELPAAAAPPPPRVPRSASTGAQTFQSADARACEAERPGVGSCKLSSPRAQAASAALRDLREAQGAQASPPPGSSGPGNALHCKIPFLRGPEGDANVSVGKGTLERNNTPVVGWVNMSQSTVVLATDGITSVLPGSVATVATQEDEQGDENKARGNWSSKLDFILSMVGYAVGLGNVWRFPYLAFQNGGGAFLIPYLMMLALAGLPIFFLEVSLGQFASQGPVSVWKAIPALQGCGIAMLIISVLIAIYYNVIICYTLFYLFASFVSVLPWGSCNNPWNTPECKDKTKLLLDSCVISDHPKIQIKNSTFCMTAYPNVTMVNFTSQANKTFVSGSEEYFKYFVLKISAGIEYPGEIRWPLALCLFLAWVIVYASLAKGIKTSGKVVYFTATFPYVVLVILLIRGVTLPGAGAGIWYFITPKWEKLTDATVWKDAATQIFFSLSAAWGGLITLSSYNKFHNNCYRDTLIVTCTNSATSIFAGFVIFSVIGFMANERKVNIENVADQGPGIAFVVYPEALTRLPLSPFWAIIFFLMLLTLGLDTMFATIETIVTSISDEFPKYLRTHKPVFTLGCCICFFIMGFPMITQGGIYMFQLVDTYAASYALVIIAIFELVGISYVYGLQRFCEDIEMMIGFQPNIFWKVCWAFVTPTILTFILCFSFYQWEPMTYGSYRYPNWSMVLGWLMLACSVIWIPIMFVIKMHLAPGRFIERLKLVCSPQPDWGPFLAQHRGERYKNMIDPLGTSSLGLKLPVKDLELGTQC

[2] = biological target: T2, Sodium- and chloride-dependent glycine transporter 2 (Homo sapiens) (UniProt Q9Y345); assay: Inhibition of recombinant human GlyT2a expressed in Xenopus laevis oocytes assessed as reduction in channel current by two-electrode voltage clamp electrophysiology relative to control; format: cell-based
T2 sequence (whole entry): T1 sequence (Q9Y345 whole entry)

[3] = biological target: T3, Sodium- and chloride-dependent glycine transporter 1 (Homo sapiens, UniProt P48067); assay: Inhibition of recombinant human GlyT1b expressed in Xenopus laevis oocytes assessed as reduction in channel current by two-electrode voltage clamp electrophysiology; format: cell-based
T3 sequence (P48067 whole entry): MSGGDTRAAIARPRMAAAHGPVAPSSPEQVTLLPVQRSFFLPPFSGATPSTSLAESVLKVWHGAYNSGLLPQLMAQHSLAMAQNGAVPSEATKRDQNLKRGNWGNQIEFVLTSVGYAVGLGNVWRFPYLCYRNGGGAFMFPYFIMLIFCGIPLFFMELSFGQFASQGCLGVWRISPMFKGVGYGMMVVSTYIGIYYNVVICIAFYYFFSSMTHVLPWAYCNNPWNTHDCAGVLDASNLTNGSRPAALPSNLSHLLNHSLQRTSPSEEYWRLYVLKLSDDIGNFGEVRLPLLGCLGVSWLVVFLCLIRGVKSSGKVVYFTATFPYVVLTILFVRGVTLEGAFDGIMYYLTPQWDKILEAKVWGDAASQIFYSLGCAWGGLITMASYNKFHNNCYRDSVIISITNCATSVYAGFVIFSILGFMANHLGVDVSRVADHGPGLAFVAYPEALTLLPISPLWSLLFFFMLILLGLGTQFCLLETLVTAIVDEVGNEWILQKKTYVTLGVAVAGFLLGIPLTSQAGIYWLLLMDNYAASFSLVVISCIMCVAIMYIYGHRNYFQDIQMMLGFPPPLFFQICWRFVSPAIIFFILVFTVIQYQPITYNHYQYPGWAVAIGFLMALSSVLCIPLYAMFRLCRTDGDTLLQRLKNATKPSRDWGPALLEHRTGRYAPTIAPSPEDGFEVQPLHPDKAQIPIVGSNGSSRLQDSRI

[4] = biological target: T1, Sodium- and chloride-dependent glycine transporter 2; assay: Reversible non-competitive inhibition of human GlyT2a expressed in Xenopus laevis oocytes by two-electrode voltage clamp electrophysiology; format: cell-based
Procedure, shortened: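 Xenopus laevis stage V-VI oocytes injected with 4.6 ng GlyT2 cRNA, kept 2-5 days at 16-18 °C in ND96 (pH 7.55). Two-electrode voltage clamp at -60 mV. Glycine concentration responses recorded without inhibitor, then after 2 min pre-application of inhibitor (10 nM, 30 nM or 1 μM) in ND96. Currents normalised per cell to Imax at 300 μM glycine without inhibitor; EC50 and Imax compared by ANOVA.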

[5] = Degradation half life in rat plasma at 1000 ng/ml by LC-MS/MS analysis; format: ADME, cell-free
Procedure, shortened: (§1)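 Pooled human plasma (3 donors) or pooled male Sprague-Dawley rat plasma, thawed at 37°C. Spiked to a nominal 1000 ng/mL final (0.2% DMSO, 0.4% acetonitrile final) and incubated at 37°C. Aliquots were snap-frozen at time points over 4 h (n=3 per time point). Quantified by LC-MS against a same-species blank-plasma calibration with a leucine enkephalin internal standard.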

[6] = Degradation half life in human plasma at 1000 ng/ml by LC-MS/MS analysis; format: ADME, cell-free; procedure, shortened: as §1
[7] = Drug degradation in human plasma at 1000 ng/ml measured over 240 mins by LC-MS/MS analysis; format: ADME, cell-free; settings: read-out: Drug degradation; procedure, shortened: as §1

SMILES	IC50 [1] [nM]	Imax [2] [%]	IC50 [3] [nM]	IC50 [4] [nM]	t1/2 [5] [h]	t1/2 [6] [h]	metabolised at 4 h, 1000 ng/ml [7] [%]
CCCCCCCC/C=C\CCCCCCCC(=O)N[C@@H](CC(N)=O)C(=O)O	613	92.7	> 10000	–	–	–	–
CCCCCCCC/C=C\CCCCCCCC(=O)N[C@@H](CCCCN)C(=O)OC	91.3	78.8	> 3000	–	–	–	–
CCCCCCCC/C=C\CCCCCCCC(=O)N[C@H](CO)C(=O)O	64.8	73.6	> 3000	–	–	–	–
CCCCCCCC/C=C\CCCCCCCC(=O)N[C@@H](Cc1cnc[nH]1)C(=O)O	130	78.4	> 3000	–	–	–	–
CCCCCCCC/C=C\CCCCCCCC(=O)NCCCCCN	560	86.7	> 3000	–	–	–	–
CCCCCCCC/C=C\CCCCCCCC(=O)N[C@@H](CCc1ccccc1)C(=O)O	151	75.1	> 10000	–	–	–	–
CCCCC/C=C\C/C=C\C/C=C\C/C=C\CCCC(=O)NCC(=O)O [ARACHIDONOYL GLYCINE]	–	–	–	9000	–	–	–
CCCCCCCC/C=C\CCCCCCCC(=O)N[C@@H](CO)C(=O)O	496	73.1	> 3000	–	–	–	–
CCCCCCCC/C=C\CCCCCCCC(=O)N[C@@H](C(=O)O)C(C)C	1000	56.7	> 30000	–	–	–	–
CCCCCCCC/C=C\CCCCCCCC(=O)N[C@@H](CCCNC(=N)N)C(=O)O	47.9	87.2	> 3000	–	–	–	–
CCCCCCCC/C=C\CCCCCCCC(=O)N[C@H](CCSC)C(=O)O	259	68.6	> 3000	–	–	–	–
CCCCCCCC/C=C\CCCCCCCC(=O)N[C@@H](CCC(=O)O)C(=O)O	4350	100	> 10000	–	–	–	–
CCCCCCCC/C=C\CCCCCCCC(=O)N[C@H](Cc1cnc[nH]1)C(=O)O	313	82.1	> 3000	–	–	–	–
CCCCCCCC/C=C\CCCCCCCC(=O)N[C@H](CC(C)C)C(=O)O	> 30000	35.6	> 30000	–	–	–	–
CCCCCCCC/C=C\CCCCCCCC(=O)O[C@H](CC(=O)[O-])C[N+](C)(C)C	–	–	–	340	–	–	–
CCCCCCCC/C=C\CCCCCCCC(=O)N[C@@H](CCCC)C(=O)O	259	64.5	> 10000	–	–	–	–
CCCCCCCC/C=C\CCCCCCCC(=O)N[C@@H](CCSC)C(=O)O	29.2	91.2	> 3000	–	–	–	–
CCCCCCCCCCCCCCCC(=O)O[C@H](CC(=O)[O-])C[N+](C)(C)C	–	–	–	600	–	–	–
CCCCCCCC/C=C\CCCCCCCC(=O)N[C@H](C)C(=O)O	2330	81.7	> 30000	–	–	–	–

SMILES	IC50 [1] [nM]	Imax [2] [%]	IC50 [3] [nM]	IC50 [4] [nM]	t1/2 [5] [h]	t1/2 [6] [h]	metabolised at 4 h, 1000 ng/ml [7] [%]
CCCCCCCC/C=C\CCCCCCCC(=O)N[C@H](C(=O)O)C(C)C	1170	90.1	> 30000	–	–	–	–
CCCCCCCC/C=C\CCCCCCCC(=O)N[C@@H](Cc1c[nH]c2ccccc12)C(=O)O	54.6	86.2	> 10000	–	–	–	–
CCCCCCCC/C=C\CCCCCCCC(=O)N[C@H](Cc1c[nH]c2ccccc12)C(=O)O	> 10000	14.2	> 10000	–	–	–	–
CCCCCCCC/C=C\CCCCCCCC(=O)N[C@@H](CC(C)C)C(=O)O	143	72.2	> 10000	–	–	–	–
CCCCCCCC/C=C\CCCCCCCC(=O)NCC(=O)O [OLEOYL GLYCINE]	500	66.8	> 30000	500	0.45	> 17.03	< 15
CCCCC/C=C\C/C=C\C/C=C\C/C=C\CCCC(=O)N[C@@H](C)C(=O)O	–	–	–	9000	–	–	–
CCCCCCCC/C=C\CCCCCCCC(=O)N[C@@H](CN)C(=O)O	182	58.2	> 3000	–	–	–	–
CCCCCCCC/C=C\CCCCCCCC(=O)N[C@H](Cc1ccccc1)C(=O)O	> 10000	42.3	> 10000	–	–	–	–
CCCCCCCC/C=C\CCCCCCCC(=O)N[C@@H](Cc1ccccc1)C(=O)O	214	54.7	> 10000	–	–	–	–
CCCCCCCC/C=C\CCCCCCCC(=O)N[C@@H](C)C(=O)O	1230	89.8	> 30000	–	–	–	–
CCCCCCCC/C=C\CCCCCCCC(=O)N[C@@H](CC(=O)O)C(=O)O	865	76.7	> 10000	–	–	–	–
CCCCCCCC/C=C\CCCCCCCC(=O)N[C@H](CCC(=O)O)C(=O)O	3750	91.6	> 10000	–	–	–	–
CCCCCCCC/C=C\CCCCCCCC(=O)N[C@H](CC(=O)O)C(=O)O	1810	92.5	> 10000	–	–	–	–
CCCCCCCC/C=C\CCCCCCCC(=O)N[C@@H](CCCN)C(=O)O	31.6	86	> 3000	–	–	–	–
CCCCCCCC/C=C\CCCCCCCC(=O)N[C@@H](CCN)C(=O)O	152	82.7	> 3000	–	–	–	–
CCCCC/C=C\C/C=C\C/C=C\C/C=C\CCCC(=O)NCCCC(=O)O [ARACHIDONOYL GABA]	–	–	–	12000	–	–	–
CCCCCCCC/C=C\CCCCCCCC(=O)N[C@H](CCCNC(=N)N)C(=O)O	69.2	70.9	> 3000	–	–	–	–
CCCCCCCC/C=C\CCCCCCCC(=O)N[C@H](CCc1ccccc1)C(=O)O	> 10000	10.2	> 10000	–	–	–	–
